Measured values of several laboratories.
Each line is one published result; the experiments were not run side by side.
Target: Vascular endothelial growth factor receptor 1 (FLT1, Homo sapiens, UniProt P17948)

Structure (SMILES)	effect on	action	technique	concentration	measurement	result
CC(C)S(=O)(=O)c1ccc2nccc(Nc3ccc4sc(C5CCCC5)nc4c3)c2c1	enzyme activity	inhibitor		1 µM	activity vs control	107%
CO[C@@H]1[C@H](N(C)C(=O)c2ccccc2)C[C@H]2O[C@]1(C)n1c3ccccc3c3c4c(c5c6ccccc6n2c5c31)C(=O)NC4	enzyme activity	inhibitor		1 µM	inhibition	57%
CCCCC(=O)Nc1ccc(-c2ccc3ncn(CCC)c(=O)c3c2)cn1	binding		competition with immobilised ligand	0.5 µM	remaining binding	98%
C1=C/COCc2cc(ccc2OCCN2CCCC2)Nc2nccc(n2)-c2cccc(c2)COC/1	binding			0.1 µM	remaining binding	64%
C[C@H]1CC[C@H](n2c3cnccc3c3cnc(Nc4ccc5c(n4)CCN(C(=O)CO)C5)nc32)CC1	cell-free assay		competition with immobilised ligand	1 µM	remaining binding	93%
O=C1C=C(Nc2ccc(OCc3cn(Cc4ccc(Cl)c(Cl)c4)nn3)cc2)C(=O)c2ccccc21	enzyme activity	inhibitor	radiometric	10 µM	inhibition	-38%
CN1CCN(C(=O)c2ccc(NC(=O)Nc3ccc(N(C)c4ccnc(Nc5ccc(CS(C)(=O)=O)cc5)n4)cc3)cc2)CC1	binding		competition with immobilised ligand	1 µM	remaining binding	0.4%
C=CC(=O)N1CCC[C@@H](n2nc(-c3ccc(Oc4ccccc4)cc3)c3c(N)ncnc32)C1	enzyme activity	inhibitor		1 µM	inhibition	33%
